{"source": "ChEMBL document CHEMBL1255260", "about": "“Population pharmacokinetics of piperaquine after two different treatment regimens with dihydroartemisinin-piperaquine in patients with Plasmodium falciparum malaria in Thailand” (Antimicrob Agents Chemother, 2008)", "key": {"[1]": {"assay": "Apparent oral clearance in high-fat fed healthy human at 4.2 mg/kg, po after 42 days", "format": "ADME, organism-based", "set-up": "dose 4.2 mg/kg, route oral", "details": "in vivo"}, "[2]": {"assay": "AUC (3 to 20 days) in uncomplicated malaria patient at 31 mg/kg, perorally once daily for 3 days", "format": "ADME, organism-based", "set-up": "dose 31 mg/kg, route oral", "details": "human, plasma, po", "method_in_brief": "(§1)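 Oral dihydroartemisinin-piperaquine, supervised, with no food restriction, in patients aged 3–55 y. The total dose of 55 mg/kg piperaquine phosphate was given as four doses (0, 8, 24, 48 h) or three doses (0, 24, 48 h). Sparse plasma sampling ran to day 63, measured by SPE-LC-UV (LLOQ 5 or 2.5 ng/ml). AUCs came from individual NONMEM two-compartment estimates. Children were ≤12 y and <30 kg.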"}, "[3]": {"assay": "Apparent oral clearance in healthy human at 25 mg/kg, po after 29 days", "format": "ADME, organism-based", "set-up": "dose 25 mg/kg, route oral", "details": "in vivo"}, "[4]": {"assay": "Terminal half-life in healthy human at 4.2 mg/kg, po after 42 days", "format": "ADME, organism-based", "set-up": "dose 4.2 mg/kg, route oral", "details": "in vivo"}, "[5]": {"assay": "Terminal half-life in human with uncomplicated malaria at 31 mg/kg, perorally after 63 days", "format": "ADME, organism-based", "set-up": "dose 31 mg/kg, route oral", "details": "in vivo, po", "method_in_brief": "(§2)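 Population PK in 98 uncomplicated falciparum patients given dihydroartemisinin-piperaquine orally (55 mg/kg piperaquine phosphate total, 3- or 4-dose regimen). Patients gave a pretreatment sample, 2–4 early-window samples and one sample on days 7–63. Plasma piperaquine was measured by SPE-LC-UV. Log concentrations were fitted by NONMEM (FO/FOCE) to a two-compartment first-order absorption model with regimen as covariate.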"}, "[6]": {"assay": "AUC (0 to 60 days) in human adult with uncomplicated malaria at 31 mg/kg, perorally", "format": "ADME, organism-based", "set-up": "time < 1440 hr, dose 31 mg/kg, route oral", "details": "plasma, po", "method_in_brief": "as §1"}, "[7]": {"assay": "Apparent steady-state volume of distribution with respect to bioavailability in human with uncomplicated malaria at 31 mg/kg, perorally after 63 days", "format": "ADME, organism-based", "details": "in vivo, po, read-out: Vss/F", "method_in_brief": "as §2"}, "[8]": {"assay": "Terminal half-life in human with uncomplicated malaria at 32 mg/kg, perorally after 35 days", "format": "ADME, organism-based", "set-up": "dose 32 mg/kg, route oral", "details": "in vivo, po"}, "[9]": {"assay": "AUC (3 to 20 days) in children with uncomplicated malaria at 31 mg/kg, perorally", "format": "ADME, organism-based", "set-up": "dose 31 mg/kg, route oral", "details": "human, plasma, po", "method_in_brief": "as §1"}, "[10]": {"assay": "Apparent oral clearance in human with uncomplicated malaria at 32 mg/kg, perorally after 35 days", "format": "ADME, organism-based", "set-up": "dose 32 mg/kg, route oral", "details": "in vivo"}, "[11]": {"assay": "Terminal half-life in human with uncomplicated malaria at 31 mg/kg, perorally", "format": "ADME, organism-based", "set-up": "dose 31 mg/kg, route oral", "details": "in vivo, po", "method_in_brief": "as §2"}, "[12]": {"assay": "Plasma concentration in human with uncomplicated malaria at 31 mg/kg, perorally at day 28", "format": "ADME, organism-based", "set-up": "dose 31 mg/kg, route oral", "details": "po", "method_in_brief": "(§3)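 Plasma piperaquine concentrations were simulated from the final NONMEM population model (500 simulations at each sampling time up to day 63). This followed oral dihydroartemisinin-piperaquine at a 55 mg/kg piperaquine phosphate total, given once daily at 0, 24 and 48 h or as four doses at 0, 8, 24 and 48 h.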"}, "[13]": {"assay": "Apparent volume of distribution with respect to bioavailability in human with uncomplicated malaria at 31 mg/kg, perorally", "format": "ADME, organism-based", "details": "in vivo, po, read-out: Vc/F", "method_in_brief": "as §2"}, "[14]": {"assay": "Plasma concentration in human with uncomplicated malaria at 31 mg/kg, perorally once daily for 3 days measured at day 20", "format": "ADME, organism-based", "set-up": "dose 31 mg/kg, route oral", "details": "po, read-out: MIC", "method_in_brief": "as §3"}, "[15]": {"assay": "Terminal half-life in human with uncomplicated malaria at 35 mg/kg, perorally after 35 days", "format": "ADME, organism-based", "set-up": "dose 35 mg/kg, route oral", "details": "in vivo, po"}, "[16]": {"assay": "Apparent steady-state volume of distribution with respect to bioavailability in high-fat fed healthy human at 4.2 mg/kg, po after 42 days", "format": "ADME, organism-based", "details": "in vivo, read-out: Vss/F"}, "[17]": {"assay": "AUC (3 to 20 days) in uncomplicated malaria patient at 31 mg/kg, perorally four-dose treatment regimen", "format": "ADME, organism-based", "set-up": "dose 31 mg/kg, route oral", "details": "human, plasma, po", "method_in_brief": "as §1"}, "[18]": {"assay": "Apparent steady-state volume of distribution with respect to bioavailability in human with uncomplicated malaria at 31 mg/kg, perorally", "format": "ADME, organism-based", "details": "in vivo, po, read-out: Vss/F", "method_in_brief": "as §2"}, "[19]": {"assay": "Plasma concentration in human with uncomplicated malaria at 31 mg/kg, perorally four-dose treatment regimen measured at day 20", "format": "ADME, organism-based", "set-up": "dose 31 mg/kg, route oral", "details": "po, read-out: MIC", "method_in_brief": "as §3"}, "[20]": {"assay": "Apparent steady-state volume of distribution with respect to bioavailability in healthy human at 4.2 mg/kg, po after 42 days", "format": "ADME, organism-based", "details": "in vivo, read-out: Vss/F"}, "[21]": {"assay": "AUC (0 to 63 days) in human with uncomplicated malaria at 31 mg/kg, perorally once daily for 3 days", "format": "ADME, organism-based", "set-up": "time < 1512 hr, dose 31 mg/kg, route oral", "details": "plasma, po", "method_in_brief": "as §1"}, "[22]": {"assay": "Terminal elimination half-life in human with uncomplicated malaria at 31 mg/kg, perorally", "details": "in vivo, po"}, "[23]": {"assay": "AUC (3 to 20 days) in human adult with uncomplicated malaria at 31 mg/kg, perorally", "format": "ADME, organism-based", "set-up": "dose 31 mg/kg, route oral", "details": "plasma, po", "method_in_brief": "as §1"}, "[24]": {"assay": "Terminal half-life in healthy human at 25 mg/kg, po after 29 days", "format": "ADME, organism-based", "set-up": "dose 25 mg/kg, route oral", "details": "in vivo"}, "[25]": {"assay": "Apparent oral clearance in human with uncomplicated malaria at 35 mg/kg, perorally after 35 days", "format": "ADME, organism-based", "set-up": "dose 35 mg/kg, route oral", "details": "in vivo"}, "[26]": {"assay": "Apparent oral clearance in human with uncomplicated malaria at 31 mg/kg, perorally", "format": "ADME, organism-based", "set-up": "dose 31 mg/kg, route oral", "details": "in vivo", "method_in_brief": "as §2"}, "[27]": {"assay": "Apparent oral clearance in human with uncomplicated malaria at 31 mg/kg, perorally after 63 days", "format": "ADME, organism-based", "set-up": "dose 31 mg/kg, route oral", "details": "in vivo", "method_in_brief": "as §2"}, "[28]": {"assay": "AUC (0 to 63 days) in uncomplicated malaria patient at 31 mg/kg, perorally four-dose treatment regimen", "format": "ADME, organism-based", "set-up": "time < 1512 hr, dose 31 mg/kg, route oral", "details": "human, plasma, po", "method_in_brief": "as §1"}, "[29]": {"assay": "Apparent oral clearance in healthy human at 4.2 mg/kg, po after 42 days", "format": "ADME, organism-based", "set-up": "dose 4.2 mg/kg, route oral", "details": "in vivo"}, "Homo sapiens [30]": {"tested_on": "Homo sapiens", "assay": "Apparent intercompartmental clearance with respect to bioavailability in human with uncomplicated malaria at 31 mg/kg, perorally", "format": "ADME, organism-based", "details": "in vivo, po", "method_in_brief": "as §2"}, "[31]": {"assay": "Apparent steady-state volume of distribution with respect to bioavailability in human with uncomplicated malaria at 32 mg/kg, perorally after 35 days", "format": "ADME, organism-based", "details": "in vivo, po, read-out: Vss/F"}, "[32]": {"assay": "AUC (0 to 60 days) in children with uncomplicated malaria at 31 mg/kg, perorally", "format": "ADME, organism-based", "set-up": "time < 1440 hr, dose 31 mg/kg, route oral", "details": "human, plasma, po", "method_in_brief": "as §1"}, "[33]": {"assay": "Terminal half-life in high-fat fed healthy human at 4.2 mg/kg, po after 42 days", "format": "ADME, organism-based", "set-up": "dose 4.2 mg/kg, route oral", "details": "in vivo"}, "Homo sapiens [34]": {"tested_on": "Homo sapiens", "assay": "Apparent peripheral volume of distribution with respect to bioavailability in human with uncomplicated malaria at 31 mg/kg, perorally", "format": "ADME, organism-based", "details": "in vivo, po", "method_in_brief": "as §2"}}, "data": [{"molecule": "Clc1ccc2c(N3CCN(CCCN4CCN(c5ccnc6cc(Cl)ccc56)CC4)CC3)ccnc2c1", "note": "[PIPERAQUINE]", "values": [{"measurement": "CL/F", "setting": "[1]", "result": 10, "unit": "mL/min/kg"}, {"measurement": "AUC", "setting": "[2]", "result": 8650, "unit": "ng·h/mL"}, {"measurement": "CL/F", "setting": "[3]", "result": 16.7, "unit": "mL/min/kg"}, {"measurement": "half-life", "setting": "[4]", "result": 20, "unit": "days"}, {"measurement": "half-life", "setting": "[5]", "result": 28, "unit": "days"}, {"measurement": "AUC(0-t) at 1440 h", "setting": "[6]", "result": 19400, "unit": "ng·h/mL"}, {"measurement": "Vd/F", "setting": "[7]", "result": 874, "unit": "L/kg"}, {"measurement": "half-life", "setting": "[8]", "result": 23, "unit": "days"}, {"measurement": "AUC(0-t)", "setting": "[9]", "result": 7580, "unit": "ng·h/mL"}, {"measurement": "CL/F", "setting": "[10]", "result": 15, "unit": "mL/min/kg"}, {"measurement": "half-life", "setting": "[11]", "result": 28, "unit": "days"}, {"measurement": "concentration at 28 day", "setting": "[12]", "result": "< 10", "unit": "ng/mL"}, {"measurement": "Vd/F", "setting": "[13]", "result": 8660, "unit": "L"}, {"measurement": "concentration at 72 h", "setting": "[14]", "result": 12, "unit": "ng/mL"}, {"measurement": "half-life", "setting": "[15]", "result": 14, "unit": "days"}, {"measurement": "Vd/F", "setting": "[16]", "result": 365, "unit": "L/kg"}, {"measurement": "AUC(0-t)", "setting": "[17]", "result": 9070, "unit": "ng·h/mL"}, {"measurement": "Vd/F", "setting": "[18]", "result": 38100, "unit": "L"}, {"measurement": "concentration at 20 day", "setting": "[19]", "result": 13, "unit": "ng/mL"}, {"measurement": "Vd/F", "setting": "[20]", "result": 716, "unit": "L/kg"}, {"measurement": "AUC at 1512 h", "setting": "[21]", "result": 19400, "unit": "ng·h/mL"}, {"measurement": "half-life", "setting": "[22]", "result": 27.8, "unit": "days"}, {"measurement": "AUC(0-t)", "setting": "[23]", "result": 8650, "unit": "ng·h/mL"}, {"measurement": "half-life", "setting": "[24]", "result": 12, "unit": "days"}, {"measurement": "CL/F", "setting": "[25]", "result": 30.8, "unit": "mL/min/kg"}, {"measurement": "CL/F", "setting": "[26]", "result": 1100, "unit": "mL/min"}, {"measurement": "CL/F", "setting": "[27]", "result": 23.3, "unit": "mL/min/kg"}, {"measurement": "AUC(0-t) at 1512 h", "setting": "[28]", "result": 20700, "unit": "ng·h/mL"}, {"measurement": "CL/F", "setting": "[29]", "result": 19, "unit": "mL/min/kg"}, {"measurement": "CL/F", "setting": "Homo sapiens [30]", "result": 131, "unit": "L/h"}, {"measurement": "Vd/F", "setting": "[31]", "result": 574, "unit": "L/kg"}, {"measurement": "AUC(0-t) at 1440 h", "setting": "[32]", "result": 25900, "unit": "ng·h/mL"}, {"measurement": "half-life", "setting": "[33]", "result": 21, "unit": "days"}, {"measurement": "Vp/F", "setting": "Homo sapiens [34]", "result": 24000, "unit": "L"}]}]}
